Tests used:
[1] = system: MRC5; test: Cytotoxicity against human MRC5 cells assessed as growth inhibition after 72 hrs; format: cell-based; conditions: MRC5, 72 h
In short: (§1)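 Resazurin viability assay: 2 × 10³ cells/well (MRC5 in MEM + 10% FBS; bloodstream-form T. b. brucei in appropriate medium), compounds 50 μM to 0.5 nM, 37 °C, 5% CO₂ for 69 h, then resazurin 50 μM final for further 4 h; fluorescence read. Concentration giving 50% growth inhibition over 72 h; average of two or more experiments.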

[2] = molecular target: MAP kinase-activated protein kinase 2 (Homo sapiens) (UniProt P49137); test: Inhibition of MAPKAP-K2 (unknown origin) assessed as residual enzyme activity at 10 uM
Sequence of MAP kinase-activated protein kinase 2 (Homo sapiens) (P49137 whole entry, looked up): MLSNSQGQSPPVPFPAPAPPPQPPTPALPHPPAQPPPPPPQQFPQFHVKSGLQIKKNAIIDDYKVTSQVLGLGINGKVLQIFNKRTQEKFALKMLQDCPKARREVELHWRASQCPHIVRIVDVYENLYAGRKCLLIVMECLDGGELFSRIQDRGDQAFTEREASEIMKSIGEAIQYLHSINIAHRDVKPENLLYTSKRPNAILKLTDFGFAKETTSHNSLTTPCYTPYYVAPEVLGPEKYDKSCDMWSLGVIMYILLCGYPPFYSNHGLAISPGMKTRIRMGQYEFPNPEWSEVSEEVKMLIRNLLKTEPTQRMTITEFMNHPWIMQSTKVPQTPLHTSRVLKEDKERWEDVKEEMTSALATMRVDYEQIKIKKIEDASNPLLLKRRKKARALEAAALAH

[3] = molecular target: T1, Dual specificity tyrosine-phosphorylation-regulated kinase 2 (Homo sapiens) (UniProt Q92630); test: Inhibition of DYRK2 (unknown origin) assessed as residual enzyme activity at 10 uM
T1 sequence (whole entry): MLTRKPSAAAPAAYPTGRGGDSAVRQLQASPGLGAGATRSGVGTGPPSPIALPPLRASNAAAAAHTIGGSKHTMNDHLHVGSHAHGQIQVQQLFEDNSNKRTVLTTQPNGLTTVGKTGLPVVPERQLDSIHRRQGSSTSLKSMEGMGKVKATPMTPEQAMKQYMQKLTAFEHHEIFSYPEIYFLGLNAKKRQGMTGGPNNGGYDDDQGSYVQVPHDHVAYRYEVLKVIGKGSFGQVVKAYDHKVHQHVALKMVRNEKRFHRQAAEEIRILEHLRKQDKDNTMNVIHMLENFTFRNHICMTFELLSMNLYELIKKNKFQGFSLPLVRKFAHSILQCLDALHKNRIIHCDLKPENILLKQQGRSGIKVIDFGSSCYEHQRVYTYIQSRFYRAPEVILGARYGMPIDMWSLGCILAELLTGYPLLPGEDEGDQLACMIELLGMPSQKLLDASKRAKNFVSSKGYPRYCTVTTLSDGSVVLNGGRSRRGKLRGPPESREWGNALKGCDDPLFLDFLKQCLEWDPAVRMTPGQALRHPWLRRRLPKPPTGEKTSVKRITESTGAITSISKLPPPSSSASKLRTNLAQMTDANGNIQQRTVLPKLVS

[4] = system: Trypanosoma brucei brucei; test: Trypanocidal activity against bloodstream stage of Trypanosoma brucei brucei assessed as inhibition of proliferation after 72 hrs; format: functional, organism-based; in short: as §1
[5] = molecular target: Glycogen synthase kinase-3 beta (Homo sapiens) (UniProt P49841); test: Inhibition of GSK3b (unknown origin) assessed as residual enzyme activity at 10 uM
[6] = molecular target: Insulin-like growth factor 1 receptor (Homo sapiens) (UniProt P08069); test: Inhibition of IGF-1R (unknown origin) assessed as residual enzyme activity at 10 uM
Sequence of Insulin-like growth factor 1 receptor (Homo sapiens) (P08069 31-736 limits assumed): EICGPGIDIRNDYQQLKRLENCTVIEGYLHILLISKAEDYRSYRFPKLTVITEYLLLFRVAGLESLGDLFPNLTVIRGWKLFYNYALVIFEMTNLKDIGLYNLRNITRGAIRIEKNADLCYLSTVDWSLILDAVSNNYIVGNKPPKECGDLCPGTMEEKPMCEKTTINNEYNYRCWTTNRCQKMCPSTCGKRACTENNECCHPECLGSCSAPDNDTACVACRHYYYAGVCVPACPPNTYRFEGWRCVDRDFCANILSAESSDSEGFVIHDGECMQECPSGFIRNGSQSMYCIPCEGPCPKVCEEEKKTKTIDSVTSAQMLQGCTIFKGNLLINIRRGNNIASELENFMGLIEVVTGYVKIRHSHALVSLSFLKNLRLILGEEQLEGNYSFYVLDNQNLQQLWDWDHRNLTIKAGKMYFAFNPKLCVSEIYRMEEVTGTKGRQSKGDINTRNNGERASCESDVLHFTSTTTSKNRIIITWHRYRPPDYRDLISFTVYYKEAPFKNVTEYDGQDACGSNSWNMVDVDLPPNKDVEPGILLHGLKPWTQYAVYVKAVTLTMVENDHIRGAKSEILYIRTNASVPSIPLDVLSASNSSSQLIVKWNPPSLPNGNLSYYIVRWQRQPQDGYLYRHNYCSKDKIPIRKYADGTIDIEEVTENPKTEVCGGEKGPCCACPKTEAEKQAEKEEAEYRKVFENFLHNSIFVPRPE
Sequence of Insulin-like growth factor 1 receptor (Homo sapiens) (P08069 741-1367 limits assumed): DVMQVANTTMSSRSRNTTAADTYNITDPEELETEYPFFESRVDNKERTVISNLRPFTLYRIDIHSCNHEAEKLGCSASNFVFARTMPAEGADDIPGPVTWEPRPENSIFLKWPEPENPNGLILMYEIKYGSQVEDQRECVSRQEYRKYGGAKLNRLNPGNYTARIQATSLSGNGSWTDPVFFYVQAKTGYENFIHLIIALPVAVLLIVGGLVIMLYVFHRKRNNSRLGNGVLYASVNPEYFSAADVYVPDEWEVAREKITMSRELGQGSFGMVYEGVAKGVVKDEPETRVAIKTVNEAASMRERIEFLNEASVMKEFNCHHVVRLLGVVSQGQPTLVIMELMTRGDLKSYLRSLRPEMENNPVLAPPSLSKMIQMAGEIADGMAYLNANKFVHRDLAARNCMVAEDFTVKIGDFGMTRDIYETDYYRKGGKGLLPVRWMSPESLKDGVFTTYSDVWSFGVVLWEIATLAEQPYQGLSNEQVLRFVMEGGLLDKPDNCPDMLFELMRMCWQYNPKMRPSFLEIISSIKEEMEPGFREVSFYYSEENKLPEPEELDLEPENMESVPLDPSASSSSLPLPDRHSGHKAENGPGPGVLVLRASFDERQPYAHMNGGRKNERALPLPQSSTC

[7] = Inhibition of Trypanosoma brucei GSK3 using biotinylated GSP2 substrate by flashplate assay
In short: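 Radiometric Flashplate assay: 2.5 nM TbGSK3 short, 1 μM biotinylated GSP2, 1 μM ATP plus [γ-33P]-ATP. 10-point titration 30 μM to 0.3 nM final, 1% DMSO. IC50 averaged over two or more experiments; standard GW8510 used for reproducibility (MSR).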

[8] = molecular target: Cyclin-dependent kinase 2 (Homo sapiens) (UniProt P24941); test: Inhibition of CDK2 (unknown origin) assessed as residual enzyme activity at 10 uM
[9] = molecular target: Dual specificity mitogen-activated protein kinase kinase 1 (Homo sapiens) (UniProt Q02750); test: Inhibition of MKK1 (unknown origin) assessed as residual enzyme activity at 10 uM
Sequence of Dual specificity mitogen-activated protein kinase kinase 1 (Homo sapiens) (Q02750 whole entry): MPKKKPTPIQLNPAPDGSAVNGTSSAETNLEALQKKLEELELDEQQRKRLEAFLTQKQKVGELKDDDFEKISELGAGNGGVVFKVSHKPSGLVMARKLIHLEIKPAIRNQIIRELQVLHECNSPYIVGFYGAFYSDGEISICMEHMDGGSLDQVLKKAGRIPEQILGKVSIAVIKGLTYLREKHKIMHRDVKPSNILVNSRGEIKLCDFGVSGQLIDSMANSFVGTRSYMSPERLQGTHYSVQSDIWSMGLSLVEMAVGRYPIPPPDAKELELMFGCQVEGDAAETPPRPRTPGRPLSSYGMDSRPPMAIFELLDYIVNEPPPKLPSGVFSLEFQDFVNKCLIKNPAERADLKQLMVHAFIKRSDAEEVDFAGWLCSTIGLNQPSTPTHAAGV

[10] = molecular target: Mitogen-activated protein kinase 1 (Homo sapiens) (UniProt P28482); test: Inhibition of ERK2 (unknown origin) assessed as residual enzyme activity at 10 uM
Sequence of Mitogen-activated protein kinase 1 (Homo sapiens) (P28482 whole entry): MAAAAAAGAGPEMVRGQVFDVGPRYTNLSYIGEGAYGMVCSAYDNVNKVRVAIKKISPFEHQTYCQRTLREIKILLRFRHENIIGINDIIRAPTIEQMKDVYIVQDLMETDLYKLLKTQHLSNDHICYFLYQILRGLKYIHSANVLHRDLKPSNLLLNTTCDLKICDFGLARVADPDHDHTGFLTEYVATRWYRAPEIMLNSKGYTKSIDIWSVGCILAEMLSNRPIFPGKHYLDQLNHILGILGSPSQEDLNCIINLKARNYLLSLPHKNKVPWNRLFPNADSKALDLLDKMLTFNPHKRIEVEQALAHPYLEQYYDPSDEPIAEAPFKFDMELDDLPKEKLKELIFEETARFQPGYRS

[11] = molecular target: Mitogen-activated protein kinase 9 (Homo sapiens) (UniProt P45984); test: Inhibition of JNK2 (unknown origin) assessed as residual enzyme activity at 10 uM
Sequence of Mitogen-activated protein kinase 9 (Homo sapiens) (P45984 whole entry, looked up): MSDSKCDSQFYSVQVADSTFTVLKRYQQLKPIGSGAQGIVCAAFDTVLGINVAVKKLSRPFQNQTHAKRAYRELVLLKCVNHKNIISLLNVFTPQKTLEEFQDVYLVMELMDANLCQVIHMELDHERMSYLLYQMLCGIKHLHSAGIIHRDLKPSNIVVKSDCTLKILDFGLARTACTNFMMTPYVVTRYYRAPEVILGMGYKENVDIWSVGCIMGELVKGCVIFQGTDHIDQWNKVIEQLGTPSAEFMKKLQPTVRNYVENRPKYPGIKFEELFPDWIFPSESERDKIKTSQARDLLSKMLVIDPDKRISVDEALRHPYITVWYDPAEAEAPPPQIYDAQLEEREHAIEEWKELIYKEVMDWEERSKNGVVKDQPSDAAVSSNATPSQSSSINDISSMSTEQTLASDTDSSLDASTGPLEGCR

[12] = molecular target: Mitogen-activated protein kinase 8 (Homo sapiens) (UniProt P45983); test: Inhibition of JNK1 (unknown origin) assessed as residual enzyme activity at 10 uM
Sequence of Mitogen-activated protein kinase 8 (Homo sapiens) (P45983 whole entry): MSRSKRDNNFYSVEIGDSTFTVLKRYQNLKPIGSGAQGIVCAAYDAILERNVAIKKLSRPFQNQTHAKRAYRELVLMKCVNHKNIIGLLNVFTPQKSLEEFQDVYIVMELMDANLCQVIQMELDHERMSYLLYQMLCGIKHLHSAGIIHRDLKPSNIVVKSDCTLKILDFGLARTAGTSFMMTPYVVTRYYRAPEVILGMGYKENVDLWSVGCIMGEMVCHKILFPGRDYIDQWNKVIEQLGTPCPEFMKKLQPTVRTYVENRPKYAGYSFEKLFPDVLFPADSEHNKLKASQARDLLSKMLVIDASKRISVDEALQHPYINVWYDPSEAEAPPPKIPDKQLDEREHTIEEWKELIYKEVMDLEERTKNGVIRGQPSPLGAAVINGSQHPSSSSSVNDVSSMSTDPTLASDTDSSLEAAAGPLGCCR

[13] = molecular target: Dual specificity tyrosine-phosphorylation-regulated kinase 1A (Homo sapiens) (UniProt Q13627); test: Inhibition of DYRK1A (unknown origin) assessed as residual enzyme activity at 10 uM
[14] = molecular target: T2, Mitogen-activated protein kinase 15 (Homo sapiens) (UniProt Q8TD08); test: Inhibition of ERK8 (unknown origin) assessed as residual enzyme activity at 10 uM
T2 sequence (whole entry): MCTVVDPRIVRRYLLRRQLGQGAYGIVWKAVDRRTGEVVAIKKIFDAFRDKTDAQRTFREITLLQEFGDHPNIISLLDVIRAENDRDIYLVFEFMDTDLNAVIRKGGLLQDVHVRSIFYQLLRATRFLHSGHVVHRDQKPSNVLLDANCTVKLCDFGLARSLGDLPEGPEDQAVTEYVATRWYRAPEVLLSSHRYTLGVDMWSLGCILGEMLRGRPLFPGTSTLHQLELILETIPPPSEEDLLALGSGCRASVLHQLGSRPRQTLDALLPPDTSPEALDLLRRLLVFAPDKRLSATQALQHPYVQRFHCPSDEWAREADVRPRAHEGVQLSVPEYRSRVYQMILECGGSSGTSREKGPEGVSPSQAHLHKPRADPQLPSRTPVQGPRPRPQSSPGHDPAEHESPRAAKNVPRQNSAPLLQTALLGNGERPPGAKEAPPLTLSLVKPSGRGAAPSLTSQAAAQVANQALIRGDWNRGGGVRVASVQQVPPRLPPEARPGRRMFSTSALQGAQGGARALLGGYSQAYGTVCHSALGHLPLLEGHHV

[15] = molecular target: Maternal embryonic leucine zipper kinase (Homo sapiens) (UniProt Q14680); test: Inhibition of MELK (unknown origin) assessed as residual enzyme activity at 10 uM
[16] = molecular target: Glycogen synthase kinase-3 (Homo sapiens, UniProt P49840+P49841); test: Inhibition of human GSK3 using biotinylated GSP2 substrate by flashplate assay; format: protein assay
[17] = molecular target: Homeodomain-interacting protein kinase 2 (Homo sapiens) (UniProt Q9H2X6); test: Inhibition of HIPK2 (unknown origin) assessed as residual enzyme activity at 10 uM
Sequence of Homeodomain-interacting protein kinase 2 (Homo sapiens) (Q9H2X6 whole entry, looked up): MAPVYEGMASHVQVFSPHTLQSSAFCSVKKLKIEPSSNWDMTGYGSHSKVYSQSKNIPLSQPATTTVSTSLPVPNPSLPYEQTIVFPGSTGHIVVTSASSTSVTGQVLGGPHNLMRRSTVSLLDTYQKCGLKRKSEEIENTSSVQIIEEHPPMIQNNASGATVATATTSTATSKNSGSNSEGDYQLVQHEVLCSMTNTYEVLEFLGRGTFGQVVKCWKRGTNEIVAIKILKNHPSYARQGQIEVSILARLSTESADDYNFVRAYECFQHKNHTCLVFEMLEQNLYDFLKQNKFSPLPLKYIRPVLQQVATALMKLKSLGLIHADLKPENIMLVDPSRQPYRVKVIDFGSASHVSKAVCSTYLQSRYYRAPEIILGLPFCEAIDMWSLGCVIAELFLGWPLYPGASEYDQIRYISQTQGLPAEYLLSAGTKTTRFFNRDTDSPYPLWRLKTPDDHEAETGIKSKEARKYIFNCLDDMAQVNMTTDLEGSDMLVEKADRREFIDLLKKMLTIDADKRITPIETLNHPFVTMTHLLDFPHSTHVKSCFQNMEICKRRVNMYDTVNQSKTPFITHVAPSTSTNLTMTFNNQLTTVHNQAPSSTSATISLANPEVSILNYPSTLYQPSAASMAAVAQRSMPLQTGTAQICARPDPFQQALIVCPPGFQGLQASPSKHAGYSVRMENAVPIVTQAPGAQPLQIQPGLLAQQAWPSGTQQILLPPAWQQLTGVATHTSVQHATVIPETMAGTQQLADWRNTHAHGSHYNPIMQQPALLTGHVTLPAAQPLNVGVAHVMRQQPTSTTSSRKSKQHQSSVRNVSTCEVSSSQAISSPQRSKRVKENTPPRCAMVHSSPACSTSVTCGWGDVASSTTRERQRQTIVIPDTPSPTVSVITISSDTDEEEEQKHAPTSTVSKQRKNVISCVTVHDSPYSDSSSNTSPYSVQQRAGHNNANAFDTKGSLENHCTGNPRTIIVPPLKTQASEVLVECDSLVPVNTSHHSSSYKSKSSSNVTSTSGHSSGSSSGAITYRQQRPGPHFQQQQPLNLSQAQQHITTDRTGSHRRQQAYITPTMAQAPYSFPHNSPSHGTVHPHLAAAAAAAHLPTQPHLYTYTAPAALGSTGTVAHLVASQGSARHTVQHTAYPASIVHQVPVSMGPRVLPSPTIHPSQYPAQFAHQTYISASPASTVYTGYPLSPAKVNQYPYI

[18] = molecular target: Serine/threonine-protein kinase pim-1 (Homo sapiens) (UniProt P11309); test: Inhibition of PIM1 (unknown origin) assessed as residual enzyme activity at 10 uM
[19] = molecular target: T3, Dual specificity tyrosine-phosphorylation-regulated kinase 3 (Homo sapiens) (UniProt O43781); test: Inhibition of DYRK3 (unknown origin) assessed as residual enzyme activity at 10 uM
T3 sequence (whole entry): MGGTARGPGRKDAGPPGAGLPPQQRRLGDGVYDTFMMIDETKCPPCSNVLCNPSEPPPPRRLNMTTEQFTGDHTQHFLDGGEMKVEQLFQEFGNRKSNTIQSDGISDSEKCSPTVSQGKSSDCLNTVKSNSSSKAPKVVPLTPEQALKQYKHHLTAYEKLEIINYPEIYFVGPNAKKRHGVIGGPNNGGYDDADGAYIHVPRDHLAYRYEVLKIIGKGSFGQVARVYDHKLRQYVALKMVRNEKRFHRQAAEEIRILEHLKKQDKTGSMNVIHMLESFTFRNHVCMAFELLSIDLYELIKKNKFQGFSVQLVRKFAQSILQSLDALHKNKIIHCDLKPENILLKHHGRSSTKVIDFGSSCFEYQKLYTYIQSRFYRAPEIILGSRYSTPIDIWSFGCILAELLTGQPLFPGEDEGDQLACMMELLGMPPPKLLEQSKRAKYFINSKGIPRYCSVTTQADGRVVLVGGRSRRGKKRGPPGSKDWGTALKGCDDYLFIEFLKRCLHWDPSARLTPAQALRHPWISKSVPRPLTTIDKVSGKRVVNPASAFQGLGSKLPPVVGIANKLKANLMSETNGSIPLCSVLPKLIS

[20] = molecular target: CDK2/Cyclin A2 (Homo sapiens, UniProt P24941); test: Inhibition of human CDK2/cyclin A using Biotin-C6-PKTPKKAKKL substrate; format: protein-complex assay
[21] = molecular target: Serine/threonine-protein kinase pim-3 (Homo sapiens) (UniProt Q86V86); test: Inhibition of PIM3 (unknown origin) assessed as residual enzyme activity at 10 uM
[22] = Selectivity ratio, ratio of IC50 for human GSK3 to IC50 Trypanosoma brucei GSK3
[23] = Selectivity ratio, ratio of IC50 for human CDK2/cyclin A to IC50 for Trypanosoma brucei GSK3
[24] = molecular target: Misshapen-like kinase 1 (Homo sapiens) (UniProt Q8N4C8); test: Inhibition of MINK1 (unknown origin) assessed as residual enzyme activity at 10 uM

| Structure (SMILES) | EC50 [1] [µM] | Activity [2] [%] | Activity [3] [%] | EC50 [4] [nM] | Activity [5] [%] | Activity [6] [%] | IC50 [7] [nM] | Activity [8] [%] | Activity [9] [%] | Activity [10] [%] | Activity [11] [%] | Activity [12] [%] | Activity [13] [%] | Activity [14] [%] | Activity [15] [%] | IC50 [16] [nM] | Activity [17] [%] | Activity [18] [%] | Activity [19] [%] | IC50 [20] [nM] | further results |
| --- | --- | --- | --- | --- | --- | --- | --- | --- | --- | --- | --- | --- | --- | --- | --- | --- | --- | --- | --- | --- | --- |
| CO[C@H]1CC[C@H](NC(=O)c2n[nH]cc2NC(=O)c2ccccc2)CC1 | 0.8 | 92 | 3 | 1300 | 33 | 96 | 24 | 1 | 54 | 18 | 51 | 31 | 6 | 14 | 32 | < 5 | 14 | 46 | 24 | 38 | Activity [21]: 19% |
| COc1cccc(OC)c1C(=O)Nc1c[nH]nc1C(=O)N[C@H]1CC[C@H](OC)CC1 | 31 | 33 | 63 | 500 | 0 | 100 | 2 | 9 | 83 | 51 | 82 | 77 | 84 | 27 | 100 | < 5 | 100 | 100 | 100 | 190 | Ratio IC50 [22]: < 2.5; Ratio IC50 [23]: 95; Activity [21]: 94% |
| CO[C@H]1CC[C@H](NC(=O)c2n[nH]cc2NC(=O)c2ccc(-c3ccccc3)o2)CC1 | 0.1 | 90 | 1 | 300 | 0 | 15 | 7 | 1 | 17 | 2 | 15 | 8 | 1 | 7 | 13 | < 5 | 4 | 13 | 2 | 10 | Ratio IC50 [23]: 1.4; Activity [21]: 1% |
| COc1cccc(OC)c1C(=O)Nc1c[nH]nc1C(=O)NCc1ccccc1 | 50 | 13 | 28 | 5900 | 10 | 79 | 1 | 38 | 76 | 92 | 63 | 71 | 79 | 47 | 96 | 330 | 93 | 92 | 80 | > 10000 | Ratio IC50 [22]: 330; Ratio IC50 [23]: > 10000; Activity [24]: 18%; Activity [21]: 96% |

From ChEMBL document CHEMBL3352013, “The design and synthesis of potent and selective inhibitors of Trypanosoma brucei glycogen synthase kinase 3 for the treatment of human african trypanosomiasis” (J Med Chem, 2014)
